# Data from ChEMBL document CHEMBL1133045, “Enhancing the aqueous solubility of d4T-based phosphoramidate prodrugs” (Bioorg Med Chem Lett, 2000).
# Tests used:
# [1] = Partition coefficient (logP); assay type: physicochemical; conditions: octanol/water
# In short: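 LogP measured as the 1-octanol/water partition coefficient.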
# CCRF-CEM [2] = assay: Compound was evaluated for the cytotoxicity against CEM cell proliferation by 50%; assay type: functional; conditions: Homo sapiens
# CCRF-CEM [3] = assay: Concentration required to protect CEM/TK- cells against cytopathicity of HIV-2 by 50%; assay type: functional, cell-based; conditions: Homo sapiens
# CCRF-CEM [4] = assay: Concentration required to protect CEM cells against cytopathicity of HIV-1 by 50%; assay type: functional, cell-based; conditions: Homo sapiens
# CCRF-CEM [5] = assay: Concentration required to protect CEM cells against cytopathicity of HIV-2 by 50%; assay type: functional, cell-based; conditions: Homo sapiens
Compound,logP [1],EC50 (CCRF-CEM [3]) [nM],EC50 (CCRF-CEM [4]) [nM],EC50 (CCRF-CEM [5]) [nM],CC50 (CCRF-CEM [2]) [nM]
COCCOCCOCCOc1ccc(OP(=O)(NC(C)C(=O)OC)OCC2C=CC(n3cc(C)c(=O)[nH]c3=O)O2)cc1 (stereo unspecified),0.86,1350,750,1300,114000
COC(=O)C(C)NP(=O)(OCC1C=CC(n2cc(C)c(=O)[nH]c2=O)O1)Oc1ccc(CC(NC(=O)OC(C)(C)C)C(=O)OC)cc1 (stereo unspecified),1.07,800,650,700,217000
COC(=O)C(C)NP(=O)(OC[C@@H]1C=C[C@H](n2cc(C)c(=O)[nH]c2=O)O1)Oc1ccccc1 (stereo partly specified),1.04,,,,33000
COC(=O)C(N)Cc1ccc(OP(=O)(NC(C)C(=O)OC)OCC2C=CC(n3cc(C)c(=O)[nH]c3=O)O2)cc1 (stereo unspecified),0.09,5000,4000,10000,

# Second part, led by results:
logP [1],EC50 (CCRF-CEM [3]) [nM],EC50 (CCRF-CEM [4]) [nM],EC50 (CCRF-CEM [5]) [nM],Compound,CC50 (CCRF-CEM [2]) [nM]
0.86,340,90,600,COCCOc1ccc(OP(=O)(NC(C)C(=O)OC)OCC2C=CC(n3cc(C)c(=O)[nH]c3=O)O2)cc1 (stereo unspecified),35000
1.09,47,57,53,COC(=O)C(C)NP(=O)(OC[C@@H]1C=C[C@H](n2cc(C)c(=O)[nH]c2=O)O1)Oc1ccc(OC)cc1 (stereo partly specified),> 100000
1.1,400,200,250,CCOCCOc1ccc(OP(=O)(NC(C)C(=O)OC)OCC2C=CC(n3cc(C)c(=O)[nH]c3=O)O2)cc1 (stereo unspecified),64000
0.86,1200,550,1000,COCCOCCOc1ccc(OP(=O)(NC(C)C(=O)OC)OCC2C=CC(n3cc(C)c(=O)[nH]c3=O)O2)cc1 (stereo unspecified),47000
